Experimental data taken from ChEMBL document CHEMBL1127806, “Substrate specificity in short-chain phospholipid analogs at the active site of human synovial phospholipase A2” (J Med Chem, 1994).

Legend:
[1] = Ratio of catalysis rate (kcat) and Michaelis-Menten constant (Km) of the compound
Summary of the method: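 Recombinant human synovial PLA₂ (baculovirus-expressed, HPLC-purified) at 14 nM in 20 mM HEPES pH 7.5, 2 mM Ca²⁺, 0.8 mM DTNB. Thioester hydrolysis read at 405 nm as thionitrobenzoate (ε 13 600). Initial rates measured at substrate concentrations up to 100 μM. Apparent kcat/KM taken as the slope of rate versus [S] divided by enzyme concentration.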

[2] = Critical micelle concentration determined from the plots of the fluorescence intensity as a function of compound concentration; assay type: ADME
Summary of the method: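 Fluorescence of 8-anilino-1-naphthalenesulfonic acid (5 μM) followed as a function of compound concentration. Buffer: 20 mM HEPES pH 7.5 with 2 mM Ca²⁺, no DTNB. cmc read from the intensity-versus-concentration plot.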

[3] = Hydrolysis rate of the compound
Summary of the method: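 pH-stat at pH 9, titrated with 1 mM NaOH. Substrate 100 μM in deionized water with 2 mM Ca²⁺, under a nitrogen stream. Started with recombinant human synovial PLA₂ (1.69 nmol, 2.41 μg), purified from baculovirus by reversed-phase HPLC; preliminary set used E. coli-expressed enzyme. Rate recorded for 1 h from base consumption.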

[4] = Hydrolysis turn over determined from the plots of the fluorescence assay quantified by HPLC
Summary of the method: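 Recombinant human synovial PLA2 expressed in E. coli. Turnover of an amine-headgroup (phosphatidylethanolamine) substrate was measured by derivatizing the amine with excess fluorescamine and quantifying the fluorescent derivatives by reversed-phase HPLC. The rate is expressed as nmol·min⁻¹·mg⁻¹ enzyme.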

Ratio [1] | CMC [2] | Hydrolysis (nmol min-1 mg-1) [3] | Compound | CMC [4]
5900 l s-1 M-1 | 0.2 mM |  | CC/C=C\CCOC[C@H](COP(=O)([O-])OC)SC(=O)CCCCCCCCC.[Li+] | 
2500 l s-1 M-1 | 0.1 mM |  | CCCCCCCCCC(=O)S[C@H](COCc1ccc(-c2ccccc2)cc1)COP(=O)([O-])OC.[Li+] | 
12000 l s-1 M-1 | 0.13 mM |  | CCCCCCCCOC[C@H](COP(=O)([O-])OC)SC(=O)CCCCCCC.[Li+] | 
< 100 l s-1 M-1 |  |  | CC/C=C/C(=O)S[C@H](COCCCCCC)COP(=O)(O)OC | 
 |  | < 5 | CCCCCC(=O)OC[C@H](COP(=O)(O)OC[C@@H](N)C(=O)O)OC(=O)CCCCC | 
541000 l s-1 M-1 | < 0.03 mM |  | CCCCCCCCC(=O)SC[C@H](COP(=O)([O-])OC)SC(=O)CCCCCCCC.[Li+] | 
5000 l s-1 M-1 | 0.2 mM |  | CCCCCCCCCC(=O)S[C@H](COCc1ccccc1)COP(=O)([O-])OC.[Li+] | 
< 100 l s-1 M-1 |  |  | CCCCCCOC[C@H](COP(=O)(O)OC)SC(=O)c1ccccc1 | 
408000 l s-1 M-1 | 0.03 mM |  | CCCCCCCC(=O)SC[C@H](COP(=O)([O-])OC)SC(=O)CCCCCCC.[Li+] | 
1200 l s-1 M-1 | 1 mM |  | CCCCCCCC(=O)S[C@H](COCCC)COP(=O)([O-])OC.[Li+] | 
4600 l s-1 M-1 | 0.04 mM |  | CCCCCCCCCC(=O)S[C@H](COCc1ccc(Oc2ccccc2)cc1)COP(=O)([O-])OC.[Li+] | 
< 100 l s-1 M-1 | 0.04 mM |  | CCCCCC(=O)SC[C@H](COP(=O)(OC)OC)SC(=O)CCCCC | 
 |  | < 5 | CCCCCC(=O)OC[C@H](COP(=O)(O)OC)OC(=O)CCCCC | 
3700 l s-1 M-1 |  |  | CCCCCCCCOC[C@H](COP(=O)(O)OC)SC(=O)CCC | 
200 l s-1 M-1 | 2.3 mM |  | CCCC(=O)SC[C@H](COP(=O)([O-])OC)SC(=O)CCC.[Li+] | 
< 100 l s-1 M-1 |  |  | CCCCCOC[C@H](COP(=O)(O)OC)SC(=O)CCC | 
< 10 l s-1 M-1 | >= 3 mM |  | CCC(=O)SC[C@H](COP(=O)([O-])OC)SC(=O)CC.[Li+] | 
1800 l s-1 M-1 | >= 3 mM |  | CCCCCC(=O)SC[C@H](COP(=O)([O-])OC)SC(=O)CCCCC.[Li+] | 
7000 l s-1 M-1 | 1.25 mM |  | CCCCCCCC(=O)S[C@H](COCCCCC)COP(=O)([O-])OC.[Li+] | 
870 l s-1 M-1 | > 9 mM |  | CCCCC(=O)SC[C@H](COP(=O)([O-])OC)SC(=O)CCCC.[Li+] | 
37700 l s-1 M-1 | 0.3 mM |  | CCCCCCC(=O)SC[C@H](COP(=O)([O-])OC)SC(=O)CCCCCC.[Li+] | 
< 10 l s-1 M-1 | 3 mM |  | CCCOC[C@H](COP(=O)([O-])OC)SC(=O)CCC.[Li+] | 
 |  | < 5 | CCCCCC(=O)OC[C@H](COP(=O)(O)O[C@@H](C)[C@@H](N)C(=O)O)OC(=O)CCCCC | 
 | 0.5 mM | 13 | CCCCCC(=O)OC[C@H](COP(=O)(O)OC[C@H]1CCCN1)OC(=O)CCCCC | 
19000 l s-1 M-1 | 0.04 mM |  | CCCCCCCCCC(=O)S[C@H](COC/C=C/c1ccccc1)COP(=O)([O-])OC.[Li+] | 
160 l s-1 M-1 |  |  | CCCCCCOC[C@H](COP(=O)(O)OC)SC(=O)CCc1ccccc1 | 
 | 0.8 mM | 12 | CCCCCC(=O)OC[C@H](COP(=O)(O)OC[C@@H]1CCCN1)OC(=O)CCCCC | 
< 100 l s-1 M-1 |  |  | CCCCCCOC[C@H](COP(=O)(O)OC)SC(=O)CCC(C)C | 
627 l s-1 M-1 | 0.4 mM |  | CCCCCCCCCC(=O)S[C@H](COCCC(C)(C)C)COP(=O)([O-])OC.[Li+] | 
 |  | < 5 | CCCCCC(=O)OC[C@H](COP(=O)(O)OCCO)OC(=O)CCCCC | 

Compound | Ratio [1] | CMC [2] | Hydrolysis (nmol min-1 mg-1) [3] | CMC [4]
CCCCCC(=O)OC[C@H](COP(=O)(O)OCCN)OC(=O)CCCCC |  |  | 5.3 | 2.3 mM
